Test results from ChEMBL document CHEMBL1152836, “10H-Phenothiazines: a new class of enzyme inhibitors for inflammatory diseases” (Eur J Med Chem, 2009).

Assays:
[1] = Inhibition of superoxide dismutase assessed as inhibition of superoxide generation by spectrophotometry
Method in brief: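 Superoxide generation measured in a cell-membrane-free system by spectrophotometry at 340 nm. IC50 is the substrate concentration giving 50% inhibition of enzyme activity. Values are the average of three independent experiments (n = 3).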

[2] = Inhibition of phosphodiesterase assessed as production of inorganic phosphate
Method in brief: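 Activity measured as inorganic phosphate released with 5'-nucleotidase present in excess. IC50 is the substrate concentration giving 50% inhibition of enzyme activity. Values are the average of three independent experiments (n = 3).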

[3] = Inhibition of prostaglandin synthetase
Method in brief: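 Isolated soya bean lipoxygenase was the enzyme source. Arachidonic acid metabolites (prostaglandin E, leukotrienes) were analysed by reverse-phase ODS-18 HPLC with acetonitrile:water 70:30 mobile phase, detection at 280 nm. IC50 is the substrate concentration giving 50% inhibition. Values are the average of three independent experiments (n = 3).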

[4] = molecular target: Glutathione hydrolase 1 proenzyme (Homo sapiens, UniProt P19440); assay: Inhibition of gamma-glutamyltranspeptidase by colorimetric assay
Glutathione hydrolase 1 proenzyme, sequence (P19440 1-380 limits assumed): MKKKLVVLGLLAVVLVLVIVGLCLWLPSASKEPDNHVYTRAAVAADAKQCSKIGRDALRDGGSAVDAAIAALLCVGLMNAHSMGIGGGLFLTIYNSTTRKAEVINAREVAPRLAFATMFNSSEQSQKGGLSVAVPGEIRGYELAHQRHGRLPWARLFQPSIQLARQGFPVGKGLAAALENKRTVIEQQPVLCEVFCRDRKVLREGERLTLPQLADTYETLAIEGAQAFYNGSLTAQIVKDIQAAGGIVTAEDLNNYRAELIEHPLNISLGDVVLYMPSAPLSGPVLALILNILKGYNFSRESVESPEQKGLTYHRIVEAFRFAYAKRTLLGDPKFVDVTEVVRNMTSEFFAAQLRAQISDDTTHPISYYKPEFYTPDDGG
Glutathione hydrolase 1 proenzyme, sequence (P19440 381-569 limits assumed): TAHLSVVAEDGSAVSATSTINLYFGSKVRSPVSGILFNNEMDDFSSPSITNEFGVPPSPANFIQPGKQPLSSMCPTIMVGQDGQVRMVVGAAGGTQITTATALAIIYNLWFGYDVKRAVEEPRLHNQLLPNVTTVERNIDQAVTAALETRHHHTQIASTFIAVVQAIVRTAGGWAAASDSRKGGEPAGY
Method in brief: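 Colorimetric read-out at 405 nm by a standard procedure. IC50 is the substrate concentration giving 50% inhibition of enzyme activity. Values are the average of three independent experiments (n = 3).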

Row | Compound | IC50 [1] [µM] | IC50 [2] [µM] | IC50 [3] [µM] | IC50 [4] [µM]
1 | CNC(=O)C1=C(C)C2=C(Nc3ccccc3S2)C(C(=O)NC)C1c1ccc(OC)cc1 (stereo not drawn) | 18 | 21 | 20 | 25
2 | CNC(=O)C1=C(C)C2=C(Nc3ccccc3S2)C(C(=O)NC)C1c1ccccc1 (stereo not drawn) | 15 | 16 | 18 | 20
3 | CNC(=O)c1c(C)c2c(c(C(=O)NC)c1-c1ccc(Cl)cc1)Nc1ccccc1S2 | 18 | 18 | 23 | 20
4 | CNC(=O)c1c(C)c2c(c(C(=O)NC)c1-c1ccc(OC)cc1)Nc1ccccc1S2 | 19 | 22 | 18 | 21
5 | CNC(=O)C1=C(C)C2=C(Nc3ccccc3S2)C(C(=O)NC)C1c1ccc(Cl)cc1 (stereo not drawn) | 31 | 26 | 28 | > 35
6 | CNC(=O)c1c(C)c2c(c(C(=O)NC)c1-c1ccccc1OC)Nc1ccccc1S2 | > 30 | 25 | 22 | 28
7 | CNC(=O)C1=C(C)C2=C(Nc3ccccc3S2)C(C(=O)NC)C1c1ccccc1C (stereo not drawn) | 17 | 18 | 21 | 22
8 | CNC(=O)c1c(C)c2c(c(C(=O)NC)c1-c1ccc3c(c1)OCO3)Nc1ccccc1S2 | 20 | 20 | 24 | 18
9 | CNC(=O)C1=C(C)C2=C(Nc3ccccc3S2)C(C(=O)NC)C1c1ccccc1Cl (stereo not drawn) | 18 | 13 | 16 | 19
10 | CNC(=O)C1=C(C)C2=C(Nc3ccccc3S2)C(C(=O)NC)C1c1ccc2c(c1)OCO2 (stereo not drawn) | > 30 | > 30 | 28 | > 30
11 | CNC(=O)c1c(C)c2c(c(C(=O)NC)c1-c1ccccc1Cl)Nc1ccccc1S2 | 20 | 15 | 15 | 18
12 | CC(=O)Oc1ccccc1C(=O)O [ASPIRIN] | 28 | 22 | 24 | 36
13 | CNC(=O)C1=C(C)C2=C(Nc3ccccc3S2)C(C(=O)NC)C1c1ccc([N+](=O)[O-])cc1 (stereo not drawn) | 32 | > 30 | 28 | 36
14 | CNC(=O)c1c(C)c2c(c(C(=O)NC)c1-c1ccccc1C)Nc1ccccc1S2 | 18 | 18 | 21 | 25
15 | CNC(=O)c1c(C)c2c(c(C(=O)NC)c1-c1ccccc1)Nc1ccccc1S2 | 14 | – | 18 | 20
16 | CNC(=O)C1=C(C)C2=C(Nc3ccccc3S2)C(C(=O)NC)C1c1ccccc1OC (stereo not drawn) | > 30 | > 30 | 20 | > 30
